{"data": "Published values of several laboratories", "target": "Beta-adrenergic receptor kinase 1 (GRK2, Homo sapiens, UniProt P25098)", "One construct used (P25098 1-689)": "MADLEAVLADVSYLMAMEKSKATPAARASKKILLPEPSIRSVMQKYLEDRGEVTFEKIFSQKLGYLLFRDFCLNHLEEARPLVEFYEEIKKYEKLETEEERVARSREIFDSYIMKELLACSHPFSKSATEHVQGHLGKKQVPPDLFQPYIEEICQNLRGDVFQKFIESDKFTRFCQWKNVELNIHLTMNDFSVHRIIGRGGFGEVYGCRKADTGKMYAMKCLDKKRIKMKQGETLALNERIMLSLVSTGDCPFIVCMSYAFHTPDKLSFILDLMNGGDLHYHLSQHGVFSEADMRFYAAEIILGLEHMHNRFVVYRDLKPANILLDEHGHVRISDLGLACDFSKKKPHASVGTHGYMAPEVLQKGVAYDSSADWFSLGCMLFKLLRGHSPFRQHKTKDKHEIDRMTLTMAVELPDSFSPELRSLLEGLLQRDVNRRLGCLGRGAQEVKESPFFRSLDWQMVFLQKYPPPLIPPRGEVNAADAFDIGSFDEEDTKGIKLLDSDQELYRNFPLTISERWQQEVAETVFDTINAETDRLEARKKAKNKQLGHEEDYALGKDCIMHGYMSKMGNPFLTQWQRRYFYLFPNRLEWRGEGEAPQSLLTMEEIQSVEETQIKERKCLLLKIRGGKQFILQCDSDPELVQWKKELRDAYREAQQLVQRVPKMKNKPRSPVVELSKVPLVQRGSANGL"}
{"Compound": "F[C@@H]1CCN(c2nccc(-c3cnn4ncccc34)n2)C1", "test": "binding", "setting": "1 µM", "remaining binding [%]": 54}
{"Compound": "CNC(=O)[C@@H]1CC[C@@H](n2c(-c3ccc4cnccc4c3)nc3ccc(C(=O)NCc4cccc(C(N)=O)c4)cc32)C1", "test": "binding, competition with immobilised ligand", "setting": "1 µM", "remaining binding [%]": 92}
{"Compound": "O=C(NCC1CCOCC1)c1n[nH]cc1NC(=O)c1c(F)cccc1F", "test": "binding, competition with immobilised ligand", "setting": "1 µM", "remaining binding [%]": 71}
{"Compound": "O=C(c1ccc(Nc2ncc(Cl)c(-c3ccc(Cl)s3)n2)cc1)N1CCC(N2CCCC2)CC1", "test": "binding, competition with immobilised ligand", "setting": "1 µM", "remaining binding [%]": 98}
{"Compound": "Cc1c(C(=O)O)cc(-c2ccc(C3CCNCC3)cc2)c2ccc(-c3ccc(C(F)(F)F)cc3)cc12", "test": "binding, competition with immobilised ligand", "setting": "1 µM", "remaining binding [%]": 100}
{"Compound": "CN(C)c1ncc(F)c(-c2cnn3ncccc23)n1", "test": "binding, competition with immobilised ligand", "setting": "1 µM", "remaining binding [%]": 88}
{"Compound": "C=CC(=O)N1CCC(C(=O)NCC(=O)N2CCN(c3nc(-c4cnc(N)nc4C(F)F)nc(N4CCOCC4)n3)CC2)CC1", "test": "binding, competition with immobilised ligand", "setting": "1 µM", "remaining binding [%]": 100}
{"Compound": "O=C(c1ccc(Nc2nccc(-c3cc4ccccc4s3)n2)cc1)N1CCC(N2CCCC2)CC1", "test": "binding, competition with immobilised ligand", "setting": "1 µM", "remaining binding [%]": 100}
{"Compound": "CNCc1ccccc1-c1csc([C@@H](C)Nc2nc(C)nc3cc(OC)c(OC)cc23)c1", "test": "cell-free assay, competition with immobilised ligand", "setting": "1 µM", "remaining binding [%]": 86}
{"Compound": "COc1ncc2cc3ccccc3nc2c1C#N", "test": "cell-free assay, competition with immobilised ligand", "setting": "5 µM", "remaining binding [%]": 100}
{"Compound": "C[C@@H]1CCN(c2nccc(-c3cnn4ncccc34)n2)C1", "test": "binding, competition with immobilised ligand", "setting": "1 µM", "remaining binding [%]": 57}
{"Compound": "Nc1cnc(N2CCc3cc(S(=O)(=O)Nc4c(F)cc(Cl)cc4F)cc(N4CCCC4=O)c32)nc1", "test": "cell-free assay, competition with immobilised ligand", "setting": "1 µM", "remaining binding [%]": 100}
{"Compound": "Nc1ncc2c(n1)-c1c([nH]c3ccc(C#CC4CC4)cc13)CCCC2", "test": "binding, competition with immobilised ligand", "setting": "1 µM", "remaining binding [%]": 87}
{"Compound": "COc1ccc2c(c1)O[C@H](c1ccc(OC)c(OC)c1)C[C@@H]2NC(=O)C1(c2ccc3c(c2)OC(F)(F)O3)CC1", "test": "cell-free assay, competition with immobilised ligand", "setting": "1 µM", "remaining binding [%]": 84}
{"Compound": "COc1ccnn2ncc(-c3ccnc(N(C)C)n3)c12", "test": "binding", "setting": "1 µM", "remaining binding [%]": 100}
{"Compound": "Cc1cnc(Nc2ccc(C(=O)N3CCC(N4CCCC4)CC3)cc2)nc1-c1cc2ccccc2s1", "test": "binding, competition with immobilised ligand", "setting": "1 µM", "remaining binding [%]": 56}
{"Compound": "CO[C@H]1CC[C@H](CNc2ccc(S(=O)(=O)NC(=O)c3ccc(N4CCN(CC5=C(c6ccc(Cl)cc6)CC(C)(C)CC5)CC4)cc3Oc3cnc4[nH]ccc4c3)cc2[N+](=O)[O-])CC1", "test": "cell-free assay, competition with immobilised ligand", "setting": "1 µM", "remaining binding [%]": 85}
{"Compound": "CN(C)c1nccc(-c2cnn3ncccc23)n1", "test": "binding, competition with immobilised ligand", "setting": "1 µM", "remaining binding [%]": 74}
{"Compound": "CO[C@@H](C)c1c(Nc2ccc([C@@H](N(C)C(=O)C3CCS(=O)(=O)CC3)C(F)(F)F)cc2)cnc2cc(Cl)nn12", "test": "cell-free assay, competition with immobilised ligand", "setting": "1 µM", "remaining binding [%]": 92}
{"Compound": "CN(c1nccc(-c2cnn3ncccc23)n1)C1CC1", "test": "binding", "setting": "1 µM", "remaining binding [%]": 64}
